Source: PubChem
TAAR1 ag: agonists of human TAAR1; CHO RD-HGA16 TAAR1, Fluo-8 calcium fluorescence; vehicle wells 0%, saturating PEA agonist 100%; activation, % at 3 µM; 0.99% of 360,000 active;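 active = activation above the mean activation of all test compounds in the run plus 3 SD, cut at about 38% in these data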
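Signal – calcium-sensitive Fluo-8 signal, excitation 470-495, emission 515-575 nm · System – RD-HGA16 (CHO) cells co-expressing Gα16 and hTAAR1 · Incubation – 17-24 h seeding, 75 min 37 °C dye, 30 min RT · Compound dosing – 3 µM single concentration · Repeats – no replicates (n 1)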
GPR7 antagonist: human neuropeptides B/W receptor 1 antagonism; inhibition, % at 4.4 µM; P48145; GPR7-expressing cells, fluorescence antagonist assay; 1.1% of 290,000 active; in the data active = inhibition above about 16%, passing the limit was not always enough;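 also: cells stimulated with the agonist NPW; 0% = agonist with vehicle and 100% = vehicle without agonist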
OX1R antag-1: OX1R (human) antagonism; O43613; OX1R-expressing cells, FRET antagonist read-out; inhibition, % at 6.6 µM; 1.8% of 330,000 active; in the data active = inhibition mostly above about 38%, no sharp cut-off; inactive = mostly below about 40%;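 also: 0% = agonist challenge alone and 100% = reference antagonist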
Target sequence (O43613 whole entry, looked up): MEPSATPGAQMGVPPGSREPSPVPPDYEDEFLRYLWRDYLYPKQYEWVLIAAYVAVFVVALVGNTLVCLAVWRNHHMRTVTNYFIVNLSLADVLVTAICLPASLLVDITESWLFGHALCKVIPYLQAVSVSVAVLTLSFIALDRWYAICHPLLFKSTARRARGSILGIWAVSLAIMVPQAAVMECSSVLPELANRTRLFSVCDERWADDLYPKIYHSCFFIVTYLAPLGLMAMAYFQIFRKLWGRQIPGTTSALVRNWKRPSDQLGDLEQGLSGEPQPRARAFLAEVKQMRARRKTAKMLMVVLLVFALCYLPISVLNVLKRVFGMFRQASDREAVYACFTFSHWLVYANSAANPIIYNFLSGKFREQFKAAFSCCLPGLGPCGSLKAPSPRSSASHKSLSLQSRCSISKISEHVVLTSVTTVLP
TAAR1 antagonist: antagonists of human TAAR1; CHO RD-HGA16 TAAR1, Fluo-8 calcium fluorescence, antagonist; inhibition, % at 3 µM; 1.5% of 360,000 active; AID 624466;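 active = inhibition above a per-plate cutoff, the mean inhibition of test compounds on that plate plus 3 SD, cut at about 49% in these data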;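 also: 0% = DMSO plus EC80 beta-PEA response and 100% = DMSO alone without agonist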
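Test system – hTAAR1-expressing CHO RD-HGA16 cells, Gα16-coupled · Also added – β-PEA at EC80 concentration, post-compound challenge · Compound – 3 µM, single point · Incubation – dye loading 75 min at 37 °C, then 30 min room temperature · Measured by – Fluo-8 intracellular calcium dye fluorescence, real-time kinetic reads · Benchmarks – vehicle and agonist controls · Replicates – singlicate, one well per test compound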
CHO parental Ca: counter-screen: ATP calcium response change in parental CHO cells; parental CHO-K1, ATP-induced calcium, Fluo-8 fluorescence; 0.63% of 330,000 active; inhibition, % at 5.6 µM;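 active = inhibition above that plate's mean sample inhibition plus 3 SD, cut at about 26% in these data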;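 also: 0% = ATP-challenged DMSO wells and 100% = DMSO wells without ATP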
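Assay system: parental CHO cells; Read-out basis: percent inhibition of ATP-evoked calcium rise, normalized to controls; Benchmarks: ATP and no-ATP DMSO wells; Compound dosing: single nominal dose of 5.6 µM per compound; Signal: Fluo-8 calcium dye fluorescence; Also added: ATP as calcium-mobilizing challenge; Repeats: singlicate.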
OX1R antag-2: human HCRTR1 antagonism; O43613; CHO/OX1R cells, Fluo-8 calcium fluorescence, orexin A; inhibition, % at 5 µM; 0.43% of 330,000 active;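 active = inhibition above its plate's threshold, mean inhibition of all tested compounds on the plate plus 3 SD, cut at about 37% in these data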;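 also: 0% = orexin A challenge wells and 100% = SB-334867-A antagonist wells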
Numbers without * were called inactive. Only some compounds are listed: those with a hit (about 4.6% of all), similar ones and a draw of the others.

CCOC(=O)OC(C)OC1=C(C(=O)Nc2ccccn2)N(C)S(=O)(=O)c2ccccc21 (stereo unspecified) was read as OX1R antag-1 17, CHO parental Ca -4 and OX1R antag-2 -3.
Screening CCn1c(SCC(=O)NCc2ccco2)nc2ccccc2c1=O returned TAAR1 ag 9, GPR7 antagonist -3, OX1R antag-1 22, TAAR1 antagonist -3, CHO parental Ca -9 and OX1R antag-2 -12.
`O=C(COc1ccccc1)Nc1ccccc1C(=O)NCc1ccco1` gave TAAR1 ag 17, GPR7 antagonist 11, OX1R antag-1 6, TAAR1 antagonist 29, CHO parental Ca -4 and OX1R antag-2 -9.
`COc1cccc(NC(=O)Cn2nnc(-c3ccccc3N)n2)c1` gave TAAR1 ag 6, GPR7 antagonist -3, OX1R antag-1 8, TAAR1 antagonist -1, CHO parental Ca -6 and OX1R antag-2 -12.
`Cc1ccc(S(=O)(=O)N2[C@@H](c3ccc(C(C)(C)C)cc3)C(C(=O)O)=CC[C@H]2c2ccc(Cl)cc2)cc1` gave TAAR1 ag 0, OX1R antag-1 5, TAAR1 antagonist 25, CHO parental Ca 41* and OX1R antag-2 12.
For O=C(Oc1ccccc1C(=O)Oc1ccccc1)c1cccnc1 the results were TAAR1 ag 2, GPR7 antagonist -10, OX1R antag-1 8, TAAR1 antagonist 2, CHO parental Ca -3 and OX1R antag-2 1.
For Cc1ccc(NC(=O)CC2SC3=NCCN3C2=O)cc1 (stereo unspecified) the results were TAAR1 ag 2, GPR7 antagonist -9, OX1R antag-1 8, TAAR1 antagonist 8, CHO parental Ca 33* and OX1R antag-2 14.
Cc1cccc(NC(=O)CCS(=O)(=O)c2cccc3nsnc23)c1C was read as TAAR1 ag 5, GPR7 antagonist -1, OX1R antag-1 63*, TAAR1 antagonist -4, CHO parental Ca -24 and OX1R antag-2 -27.
Screening Cc1ccccc1OC(C)C(=O)Nc1ccc(S(=O)(=O)N2CCCC2)cc1 (stereo unspecified) returned TAAR1 ag 6, GPR7 antagonist -4, OX1R antag-1 15, TAAR1 antagonist -20, CHO parental Ca -13 and OX1R antag-2 -20.
`Cc1cccc(N2CCN(C(=O)c3cc(S(=O)(=O)N(C)C)ccc3N3CCCC3)CC2)c1C` gave TAAR1 ag 2, GPR7 antagonist 11, OX1R antag-1 19, TAAR1 antagonist -6, CHO parental Ca -14 and OX1R antag-2 -24.
Screening Cc1ccccc1CSc1nnc(C)c(=O)[nH]1 returned TAAR1 ag 6, GPR7 antagonist 17*, OX1R antag-1 17, TAAR1 antagonist -41, CHO parental Ca 0 and OX1R antag-2 -8.
For CN(C)c1ccc(C(CNS(=O)(=O)c2ccc([N+](=O)[O-])cc2)N2CCCC2)cc1 (stereo unspecified) the results were TAAR1 ag 2, OX1R antag-1 71*, TAAR1 antagonist 1, CHO parental Ca -15 and OX1R antag-2 -32.
For COc1ccc(NC(=O)c2ccc(S(=O)(=O)N3CC(C)CC(C)C3)cc2)cc1S(N)(=O)=O (stereo unspecified) the results were TAAR1 ag 0, OX1R antag-1 -4, TAAR1 antagonist -3, CHO parental Ca 10 and OX1R antag-2 2.
For CCc1ccc(-c2cc(C)no2)cc1S(=O)(=O)N1CCOc2ccccc21 the results were TAAR1 ag 3, GPR7 antagonist -5, OX1R antag-1 49*, TAAR1 antagonist 3, CHO parental Ca -19 and OX1R antag-2 -27.
`COc1ccc(NC(=O)c2cc(Br)ccc2Cl)c([N+](=O)[O-])c1` gave TAAR1 ag 0, GPR7 antagonist -7, OX1R antag-1 35, TAAR1 antagonist 10, CHO parental Ca 31* and OX1R antag-2 14.
Oc1ccc2ccccc2c1C=NCc1cn2ccsc2n1 was read as TAAR1 ag -1, GPR7 antagonist -3, OX1R antag-1 65*, TAAR1 antagonist -21, CHO parental Ca -2 and OX1R antag-2 -2.
For CCSc1nnc(NC(=O)c2cccs2)s1 the results were TAAR1 ag 5, GPR7 antagonist -4, OX1R antag-1 2, TAAR1 antagonist -13, CHO parental Ca 7 and OX1R antag-2 -7.
`COCc1[nH]nc2c1C(c1cc(OC)c(O)c(OC)c1)C(C#N)=C(N)O2` (stereo unspecified) gave TAAR1 ag 14, GPR7 antagonist 0, OX1R antag-1 76*, TAAR1 antagonist -8, CHO parental Ca -6 and OX1R antag-2 -6.
Screening CCc1cc(C(=O)Nc2ccc(OC)nc2)sc1C returned TAAR1 ag 2, OX1R antag-1 31, TAAR1 antagonist 6, CHO parental Ca -2 and OX1R antag-2 -6.
CCn1ncc(CN2CCCC(C(=O)Nc3cccc(-c4cc5ccccc5[nH]4)c3)C2)c1C (stereo unspecified) was read as TAAR1 ag 41*, GPR7 antagonist 17, OX1R antag-1 7, TAAR1 antagonist 21, CHO parental Ca -9 and OX1R antag-2 -11.
For COc1ccc(-n2nc(C(=O)NCC(=O)NC(C)C)c3ccccc3c2=O)cc1OC the results were TAAR1 ag 4, GPR7 antagonist -7, OX1R antag-1 6, TAAR1 antagonist 0, CHO parental Ca -12 and OX1R antag-2 -21.
For COC(=O)c1cn(NC(=O)Cc2ccc(OC)c(OC)c2)c(=O)c2ccccc12 the results were TAAR1 ag 2, GPR7 antagonist -2, OX1R antag-1 48*, TAAR1 antagonist -4, CHO parental Ca -13 and OX1R antag-2 -8.
`NC(=O)C1CCN(C2=C(Cl)C(=O)c3ccccc3C2=O)CC1` gave TAAR1 ag 0, GPR7 antagonist -10, OX1R antag-1 62*, TAAR1 antagonist 21, CHO parental Ca 7 and OX1R antag-2 3.
CC(=O)n1cc([C@H]2C=C(C(=O)N3CCN(Cc4ccc5c(c4)OCO5)CC3)O[C@@H](OCc3ccc(CO)cc3)C2)c2ccccc21 was read as TAAR1 ag 16, GPR7 antagonist -8, OX1R antag-1 32, TAAR1 antagonist 67*, CHO parental Ca -11 and OX1R antag-2 1.
Screening COc1ccc(NC(=O)c2cc3c(=O)n(C)c4ccccc4c3s2)cc1OC returned TAAR1 ag 7, GPR7 antagonist -9, OX1R antag-1 54*, TAAR1 antagonist -7, CHO parental Ca -8 and OX1R antag-2 -12.
`CCOC(=O)c1c(C)[nH]c(C(=O)OCC(=O)Nc2ccc(Cl)cn2)c1C` gave TAAR1 ag 1, OX1R antag-1 0, TAAR1 antagonist 4, CHO parental Ca -6 and OX1R antag-2 -11.
For CCN(C(=O)COC(=O)Cc1c[nH]c2ccccc12)C1CCS(=O)(=O)C1 (stereo unspecified) the results were TAAR1 ag 3, GPR7 antagonist -5, OX1R antag-1 3, TAAR1 antagonist -18, CHO parental Ca 6 and OX1R antag-2 -8.
